The source made the active and inactive calls. The rule behind the calls is not given here.
Experiments:
[1] = system: Rattus norvegicus; test: Reduction of systolic blood pressure in rat at 0.1 mg/kg, po (reference value: 102% +/- 1%); type: functional, Artery; design: scale not given: the % may be the effect or the level left
[2] = system: Aorta; test: Inhibition of noradrenaline-induced vasoconstriction in Wistar rat endothelium-denuded thoracic aortic ring at 1 mM after 20 mins; type: functional, tissue-based
In short: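 Endothelium-denuded rat aortic rings preincubated with test agent, NaHS or vehicle, then given cumulative noradrenaline. Contraction expressed as % of a prior response to 60 mM KCl.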

[3] = Activation of KATP channel in HASMC assessed as membrane hyperpolarization at 1 mM using DiBac4(3) dye by spectrofluorimetric analysis relative to LCRK; details: Homo sapiens
In short: (§1)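 Cultured human aortic smooth muscle cells; membrane potential followed as change in relative fluorescence of a potential-sensitive dye. Test agent added at increasing concentrations up to 1 mM. Response expressed as % of maximal hyperpolarization produced by levcromakalim 10 μM (reference KATP opener). Mean with SEM.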

[4] = Induction of H2S release in Tyrode buffer after 15 mins; type: physicochemical; details: 0.25 h
In short: (§2)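 Incubation in Tyrode buffer, the medium used for functional tests, with or without rat aortic ring tissue. No L-cysteine or glutathione added. H2S recorded continuously by amperometry; concentration reported 15 min after addition. Mean with SEM.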

[5] = Activation of KATP channel in HASMC assessed as membrane hyperpolarization using DiBac4(3) dye by spectrofluorimetric analysis relative to LCRK; details: Homo sapiens; in short: as §1
[6] = Induction of H2S release in Tyrode buffer in presence of Wistar rat endothelium-denuded thoracic aortic ring; type: functional; details: TDE = time-dependent effect; in short: as §2
[7] = Induction of H2S release in PBS buffer 10x at pH 7.4 at 1 mM in presence of glutathione; type: physicochemical; details: pH 7.4, 1000 µM
In short: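 Release measured amperometrically in assay buffer (pH 7.4, 35–37 °C), test agent 1 mM, with reduced glutathione added as the thiol. Continuous H2S–time curves recorded. Mean with SEM.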

Activity [4] [µM]	Activity [5]	Activity [7]	Compound	Activity [1] [%]	inhibition [2]	Activity [3] [%]	Activity [6]
–	–	–	[Na+].[SH-] [SODIUM HYDROSULFIDE]	91	Active	52	–
0.24	Dose-dependent effect	Active	NC(=S)c1ccc(O)cc1	89	Active	79	tde
